Five molecules from ChEMBL document CHEMBL1121890, “Synthesis and antimetastatic properties of steroeoisomeric trycylic bis(dioxopiperazine) analogues in a B16 melanoma model” (1981) can be followed below.

Molecules are shown by their SMILES. Several values for one entry are separate records, joined by “and”; a condition that tells them apart may be missing. Equal entries are not always repeated.

What all share (type): functional, Mus musculus
In experiment [1] the test system is B16-F10. The experiment in a line: Effect of 100 uM on B16-F10 melanoma cells (experiment 1). The method, boiled down: (§1)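 B16-F10 cells, cultured in vitro for no more than 10 passages, were exposed for 24 h to drug made up as a 1000 μM Me₂SO stock and diluted in medium. Controls were Me₂SO or saline. Cells were scraped, washed and set at 5 × 10⁵/mL in Hanks BSS, and 0.2 mL was given iv by tail vein to male C57Bl/6J mice aged 6–8 weeks. Black lung nodules were counted at 14 days, mean ± SD, ANOVA/Newman–Keuls.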

The test system of experiment [2] is B16-F10. The experiment is described as follows: Effect of 2 uM on B16-F10 melanoma cells (experiment 1). The method, boiled down: as §1
Experiment [3] deals with B16-F10. The experiment in a line: Effect of 20 uM on B16-F10 melanoma cells (experiment 1). An outline of the steps: as §1
Experiment [4] concerns B16-F10. The experiment is described as follows: Effect of 100 uM on B16-F10 melanoma cells (experiment 2). An outline of the steps: as §1
For experiment [5], the system named is B16-F10. The experiment is described as follows: Effect of 20 uM on B16-F10 melanoma cells (experiment 2). An outline of the steps: as §1
In experiment [6] the test system is B16-F10. The experiment is described as follows: Effect of 2 uM on B16-F10 melanoma cells (experiment 2). The method, boiled down:
as §1

`CCOC(=O)CN1CCN(CC(=O)OCC)[C@H]2C(=O)NC(=O)[C@H]21`: the “Mean no. of lung colonies” value with B16-F10 [1] was found to be 142.5; with B16-F10 [2], 159.7; with B16-F10 [3] it was 160.7.
As for `COC(=O)CN1CCN2CC(=O)NC(=O)[C@@H]2[C@@H]1C(N)=O`, the “Mean no. of lung colonies” value with B16-F10 [4] stood at 56.7; in the experiment with B16-F10 [5] it was 101.3; with B16-F10 [6], 86.2.
As for `CCOC(=O)COC(=O)[C@H]1[C@@H](C(N)=O)N(CC(=O)OCC)CCN1CC(=O)OCC`, the “Mean no. of lung colonies” value in the experiment on B16-F10 [1] amounted to 37.1; in the experiment with B16-F10 [2], 33.2; in the experiment on B16-F10 [3] it was 43.4.
In the case of `O=C1CN2CCN3CC(=O)NC(=O)[C@H]3C2C(=O)N1` (some centres not stated), the “Mean no. of lung colonies” value in the experiment on B16-F10 [4] is 118.9; in the experiment on B16-F10 [5], 96.1; in the experiment with B16-F10 [6], 52.1.
Turning to `O=C1CN2CCN3CC(=O)NC(=O)[C@@H]3C2C(=O)N1` (some centres not stated), the “Mean no. of lung colonies” value in the experiment with B16-F10 [1] was 65.7; in the experiment with B16-F10 [2], 29.1; in the experiment with B16-F10 [3] it was 23.3; with B16-F10 [5], 50.1 and 50.2; in the experiment on B16-F10 [6], 39.1.
